Test results published in ChEMBL document CHEMBL5316288, “Synthetic Strategies for Improving Solubility: Optimization of Novel Pyrazolo[1,5-a]pyrimidine CFTR Activator That Ameliorates Dry Eye Disease” (J Med Chem, 2023).
In brackets after ≈: the same amount, converted by molar mass.

Key:
[1] = Half life in New Zealand White Rabbit cornea at 0.1 mg per eye, TOP and measured upto 72 hrs by LC-MS/MS analysis; assay type: ADME, tissue-based, Oryctolagus cuniculus; settings: in vivo, topical_or_ocular
In short: (§1)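 Male New Zealand White rabbits each received a single topical eye drop of 0.1 mg/eye, formulated in 5% polyoxyl 35 castor oil in sodium phosphate buffer. Plasma, tear, cornea, conjunctiva and retina were sampled from one eye at 0.5, 1, 4, 8, 12, 24, 48 and 72 h. Levels were measured by LC-MS/MS in tear and tissue homogenates. Parameters came from non-compartmental analysis of composite means, n = 3.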

[2] = Cytotoxicity against human Corneal epithelial cells assessed as reduction in cell viability at 30 uM incubated for 48 hrs with medium changed every 12 hrs by MTS assay; assay type: toxicity, cell-based
In short: (§2)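 Immortalized human corneal or conjunctival epithelial cells were plated and, after 24 h, exposed to 30 μM compound for 48 h. DMSO served as control and 0.01% Triton X-100 as the lysis control. Medium and compound were renewed every 12 h. Viability was read by MTS, 1 h incubation, absorbance at 490 nm; n = 3.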

[3] = AUC (0 to infinity) in New Zealand White Rabbit conjunctiva at 0.1 mg per eye, TOP and measured upto 72 hrs by LC-MS/MS analysis; assay type: ADME, tissue-based, Oryctolagus cuniculus; parameters: time < 72 hrs, dose 0.1 mg, route top; settings: topical or ocular; in short: as §1
[4] = Cmax in New Zealand White Rabbit conjunctiva at 0.1 mg per eye, TOP and measured upto 72 hrs by LC-MS/MS analysis; assay type: ADME, tissue-based, Oryctolagus cuniculus; parameters: dose 0.1 mg, time < 72 hrs, route top; settings: topical or ocular; in short: as §1
[5] = AUC (0 to infinity) in New Zealand White Rabbit eye tear at 0.1 mg per eye, TOP and measured upto 72 hrs by LC-MS/MS analysis; assay type: ADME, tissue-based, Oryctolagus cuniculus, Secretion of lacrimal gland; parameters: time < 72 hrs, dose 0.1 mg, route top; settings: in vivo, topical_or_ocular; in short: as §1
[6] = Half life in New Zealand White Rabbit conjunctiva at 0.1 mg per eye, TOP and measured upto 72 hrs by LC-MS/MS analysis; assay type: ADME, tissue-based, Oryctolagus cuniculus; settings: in vivo, topical_or_ocular; in short: as §1
[7] = AUClast in New Zealand White Rabbit conjunctiva at 0.1 mg per eye, TOP and measured upto 72 hrs by LC-MS/MS analysis; assay type: ADME, tissue-based, Oryctolagus cuniculus; parameters: time < 72 hrs, dose 0.1 mg, route top; settings: topical or ocular; in short: as §1
[8] = Cytotoxicity against human Conjunctival epithelial cells assessed as reduction in cell viability at 30 uM incubated for 48 hrs with medium changed every 12 hrs by MTS assay; assay type: toxicity, cell-based; in short: as §2
[9] = Cmax in New Zealand White Rabbit cornea at 0.1 mg per eye, TOP and measured upto 72 hrs by LC-MS/MS analysis; assay type: ADME, tissue-based, Oryctolagus cuniculus; parameters: dose 0.1 mg, time < 72 hrs, route top; settings: topical or ocular; in short: as §1
[10] = Tmax in New Zealand White Rabbit conjunctiva at 0.1 mg per eye, TOP and measured upto 72 hrs by LC-MS/MS analysis; assay type: ADME, tissue-based, Oryctolagus cuniculus; settings: in vivo, topical_or_ocular; in short: as §1
[11] = Half life in New Zealand White Rabbit eye tear at 0.1 mg per eye, TOP and measured upto 72 hrs by LC-MS/MS analysis; assay type: ADME, tissue-based, Oryctolagus cuniculus, Secretion of lacrimal gland; settings: in vivo, topical_or_ocular; in short: as §1
[12] = Solubility of compound in PBS at 7.5 at 0.5 mg/ml incubated for 90 mins by LC-MS/MS analysis; assay type: physicochemical; settings: PBS, pH 7.5
In short: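 Thermodynamic solubility: compound at 0.5 mg/mL in isotonic phosphate-buffered saline, pH 7.5, vortexed for 90 min. The solution was then filtered sequentially through 0.45, 1.2 and 5.0 μm filters. Concentration was measured by LC-MS/MS against a ≥6-point internal-standard calibration curve (weighted 1/x linear or quadratic) and back-calculated.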

[13] = Tlast in New Zealand White Rabbit conjunctiva at 0.1 mg per eye, TOP and measured upto 72 hrs by LC-MS/MS analysis; assay type: ADME, tissue-based, Oryctolagus cuniculus; settings: in vivo, topical_or_ocular; in short: as §1
[14] = AUC (0 to 24 hrs) in New Zealand White Rabbit conjunctiva at 0.1 mg per eye, TOP and measured upto 72 hrs by LC-MS/MS analysis; assay type: ADME, tissue-based, Oryctolagus cuniculus; parameters: dose 0.1 mg, time < 72 hrs, route top; settings: topical or ocular; in short: as §1
[15] = Tlast in New Zealand White Rabbit eye tear at 0.1 mg per eye, TOP and measured upto 72 hrs by LC-MS/MS analysis; assay type: ADME, tissue-based, Oryctolagus cuniculus, Secretion of lacrimal gland; settings: in vivo, topical_or_ocular; in short: as §1
[16] = AUC (0 to infinity) in New Zealand White Rabbit cornea at 0.1 mg per eye, TOP and measured upto 72 hrs by LC-MS/MS analysis; assay type: ADME, tissue-based, Oryctolagus cuniculus; parameters: time < 72 hrs, dose 0.1 mg, route top; settings: topical or ocular; in short: as §1
[17] = AUC (0 to 24 hrs) in New Zealand White Rabbit eye tear at 0.1 mg per eye, TOP and measured upto 72 hrs by LC-MS/MS analysis; assay type: ADME, tissue-based, Oryctolagus cuniculus, Secretion of lacrimal gland; parameters: dose 0.1 mg, time < 72 hrs, route top; settings: in vivo, topical_or_ocular; in short: as §1
[18] = Cmax in New Zealand White Rabbit eye tear at 0.1 mg per eye, TOP and measured upto 72 hrs by LC-MS/MS analysis; assay type: ADME, tissue-based, Oryctolagus cuniculus, Secretion of lacrimal gland; parameters: time < 72 hrs, dose 0.1 mg, route top; settings: in vivo, topical_or_ocular; in short: as §1
[19] = AUClast in New Zealand White Rabbit eye tear at 0.1 mg per eye, TOP and measured upto 72 hrs by LC-MS/MS analysis; assay type: ADME, tissue-based, Oryctolagus cuniculus, Secretion of lacrimal gland; parameters: dose 0.1 mg, time < 72 hrs, route top; settings: in vivo, topical_or_ocular; in short: as §1
[20] = AUClast in New Zealand White Rabbit cornea at 0.1 mg per eye, TOP and measured upto 72 hrs by LC-MS/MS analysis; assay type: ADME, tissue-based, Oryctolagus cuniculus; parameters: dose 0.1 mg, time < 72 hrs, route top; settings: topical or ocular; in short: as §1
[21] = Tmax in New Zealand White Rabbit cornea at 0.1 mg per eye, TOP and measured upto 72 hrs by LC-MS/MS analysis; assay type: ADME, tissue-based, Oryctolagus cuniculus; settings: in vivo, topical_or_ocular; in short: as §1
[22] = AUC (0 to 24 hrs) in New Zealand White Rabbit cornea at 0.1 mg per eye, TOP and measured upto 72 hrs by LC-MS/MS analysis; assay type: ADME, tissue-based, Oryctolagus cuniculus; parameters: dose 0.1 mg, time < 72 hrs, route top; settings: topical or ocular; in short: as §1
[23] = Tlast in New Zealand White Rabbit cornea at 0.1 mg per eye, TOP and measured upto 72 hrs by LC-MS/MS analysis; assay type: ADME, tissue-based, Oryctolagus cuniculus; settings: in vivo, topical_or_ocular; in short: as §1

In the case of `COc1ccc(-c2ccnc3cc(C(=O)N4CCN(C(=O)c5ccccc5)[C@@H](C)C4)nn23)cc1OC`, the t1/2 [1] is reported as 23.1 h, the Activity [2] is reported as “Non-Toxic” and the AUC(0-inf) [3] is reported as 13700 ng·h/mL. It also gave a Cmax [4] of 793 ng/mL, an AUC [5] of 18750 ng·h/mL and a t1/2 [6] of 40.6 h. For the same molecule, the AUC(0-t) at 72 h [7] was 9820 ng·h/mL, the Activity [8] was “Non-Toxic” and the Cmax [9] was 7840 ng/mL. The Tmax [10] was 0.5 h, the t1/2 [11] was 29.8 h and the solubility thermodynamic at 1.5 h [12] was 134 µM (≈ 65.3 µg/mL). It also gave a Tlast [13] of 72 h, an AUC(0-t) at 72 h [14] of 4730 ng·h/mL and a Tlast [15] of 72 h. It also gave an AUC(0-inf) [16] of 35800 ng·h/mL, an AUC [17] of 7952 ng·h/mL and a Cmax [18] of 749 ng/mL. For the same molecule, the AUClast [19] was 16573 ng·h/mL, the AUC(0-t) at 72 h [20] was 28300 ng·h/mL and the Tmax [21] was 0.5 h. It also gave an AUC(0-t) at 72 h [22] of 19400 ng·h/mL and a Tlast [23] of 72 h.
